Assay results taken from ChEMBL document CHEMBL1153392, “Identification of a metabolically stable triazolopyrimidine-based dihydroorotate dehydrogenase inhibitor with antimalarial activity in mice” (J Med Chem, 2009).
The source made the active and inactive calls. The rule behind the calls is not given here.

Tests used:
[1] = molecular target: T1, Dihydroorotate dehydrogenase (Plasmodium falciparum, UniProt Q54A96); test: Inhibition of Plasmodium falciparum DHODH
T1 sequence (Q54A96 whole entry): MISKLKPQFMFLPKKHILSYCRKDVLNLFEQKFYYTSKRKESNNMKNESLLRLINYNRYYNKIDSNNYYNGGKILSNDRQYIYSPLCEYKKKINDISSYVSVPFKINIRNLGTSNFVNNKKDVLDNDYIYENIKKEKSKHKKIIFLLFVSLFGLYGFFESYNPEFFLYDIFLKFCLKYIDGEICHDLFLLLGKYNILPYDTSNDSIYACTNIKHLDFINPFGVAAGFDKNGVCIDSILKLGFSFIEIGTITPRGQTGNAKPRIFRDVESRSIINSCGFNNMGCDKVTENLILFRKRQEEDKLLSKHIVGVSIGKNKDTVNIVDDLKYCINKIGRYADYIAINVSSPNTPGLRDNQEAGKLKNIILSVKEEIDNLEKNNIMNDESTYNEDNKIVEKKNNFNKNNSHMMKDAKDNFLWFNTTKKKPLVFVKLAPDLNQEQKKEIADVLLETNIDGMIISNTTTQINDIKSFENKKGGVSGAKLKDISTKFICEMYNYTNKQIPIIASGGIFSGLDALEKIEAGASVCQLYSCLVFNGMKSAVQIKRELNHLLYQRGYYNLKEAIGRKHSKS
Summary of the method: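 Truncated soluble recombinant enzyme expressed in E. coli. Triplicate points per inhibitor concentration; IC50 from fit to Vi = Vo/(1+[I]/IC50).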

Plasmodium falciparum = test: Antiplasmodial activity against Plasmodium falciparum 3D7 by [3H]hypoxanthine uptake; type: functional, organism-based
Summary of the method: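 Proliferation of drug-treated infected erythrocytes measured by [3H]hypoxanthine uptake over a range of inhibitor concentrations, triplicate points per concentration. EC50 derived from a Hill-slope logistic fit.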

Plasmodium berghei [2] = test: Inhibition of Plasmodium berghei ANKA DHODH
Summary of the method: (§1)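 Truncated soluble enzyme expressed in E. coli and purified. DCIP (0.12 mM) reduction followed at 600 nm with 5-10 nM enzyme, 0.2 mM L-dihydroorotate and 0.02 mM CoQD in 100 mM HEPES pH 8.0, 150 mM NaCl, 10% glycerol, 0.1% Triton, 20 °C. Triplicate points per concentration; IC50 fitted.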

Liver microsomes [3] = conditions: human, 1 µM
Liver microsomes [4] = conditions: human, 1 µM; remark: listed apart in the source
[5] = molecular target: Dihydroorotate dehydrogenase (quinone), mitochondrial (Homo sapiens, UniProt Q02127); test: Inhibition of human DHODH; summary of the method: as §1
Mus musculus [6] = test: Plasma concentration in Swiss mouse at 50 mg/kg, po administered as single dose; type: ADME, organism-based; parameters: dose 50 mg/kg, route oral; conditions: in vivo
Summary of the method: (§2)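 Nonfasted male Swiss outbred mice, 23-33 g, fed ad libitum. Single oral gavage as a suspension in 0.5% CMC, 0.5% benzyl alcohol, 0.4% Tween-80. One cardiac-puncture blood sample per mouse per time point. Plasma analysed by LC-MS/MS after acetonitrile precipitation, with diazepam as internal standard and a plasma calibration curve. PK parameters taken from mean concentration-time profiles.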

Mus musculus [7] = test: Toxicity in Plasmodium berghei NK65 infected BALB/c mice (Mus musculus) at 50 mg/kg, perorally bid for 4 days measured on day 5 postinfection; type: organism-based; parameters: dose 50 mg/kg, route oral; conditions: in vivo, po, 96 h
Summary of the method: (§3)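 P. berghei-infected female BALB/c mice dosed by oral gavage in 0.5% CMC/0.4% Tween-80/0.5% benzyl alcohol. Tail bleeds and body weighing done daily. Animals monitored for ill effects and euthanized when the no-drug controls lost 20% of their pre-infection body weight.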

[8] = Half life in Swiss mouse at 50 mg/kg, po administered as single dose; type: ADME, organism-based; parameters: dose 50 mg/kg, route oral; conditions: in vivo; summary of the method: as §2
Mus musculus [9] = test: Toxicity in Swiss mouse at 20 mg/kg, po administered as single dose; type: organism-based; parameters: dose 20 mg/kg, route oral; conditions: in vivo
Summary of the method: (§4)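 Nonfasted male Swiss outbred mice, 23-33 g, given a single oral gavage dose suspended in 0.5% CMC/0.5% benzyl alcohol/0.4% Tween-80, then watched for adverse reactions over the plasma sampling period.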

Mus musculus [10] = test: Toxicity in Swiss mouse at 50 mg/kg, po administered as single dose; type: organism-based; parameters: dose 50 mg/kg, route oral; conditions: in vivo; summary of the method: as §4
Mus musculus [11] = test: Plasma concentration in Swiss mouse at 20 mg/kg, po administered as single dose; type: ADME, organism-based; parameters: dose 20 mg/kg, route oral; conditions: in vivo; summary of the method: as §2
Mus musculus [12] = test: Toxicity in Plasmodium berghei NK65 infected BALB/c mice (Mus musculus) at 50 mg/kg, perorally qd for 4 days measured on day 5 postinfection; type: organism-based; parameters: dose 50 mg/kg, route oral; conditions: in vivo, po, 96 h; summary of the method: as §3
Plasmodium berghei [13] = test: (§5) Antimalarial activity as reduced growth at day 5 in Plasmodium berghei NK65 infected BALB/c mice (Mus musculus) at 50 mg/kg peroral dose over 4 days; type: functional; parameters: scale not given: the % may be the effect or the level left; conditions: route oral
Summary of the method: (§6)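 Female BALB/c mice, 8-10 weeks old, infected ip with 2 × 10^7 infected erythrocytes 24 h before the first dose; ≥0.1% parasitemia confirmed first. Dosing by oral gavage in 0.5% CMC/0.4% Tween-80/0.5% benzyl alcohol, once daily (n = 3) or twice daily (n = 5) on days 1-4, with vehicle controls. Parasitemia counted daily from Wright-Giemsa thin tail-blood smears; suppression reported on day 5.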

Plasmodium berghei [14] = test: as §5; type: functional; parameters: scale not given: the % may be the effect or the level left; conditions: route oral; summary of the method: as §6; remark: listed apart in the source
[15] = Plasma concentration in Swiss mouse at 50 mg/kg, po administered as single dose for 16 hrs; type: ADME, organism-based; parameters: dose 50 mg/kg, route oral; summary of the method: as §2
[16] = Plasma concentration in Swiss mouse at 50 mg/kg, po administered as single dose for 240 mins; type: ADME, organism-based; parameters: dose 50 mg/kg, route oral; conditions: read-out: C0; summary of the method: as §2
Mus musculus [17] = test: Toxicity in Plasmodium berghei NK65 infected BALB/c mice (Mus musculus) at 100 mg/kg, perorally administered every 4 hrs x 10 doses followed by every 6 hrs x 6 doses schedule; type: organism-based; parameters: dose 100 mg/kg, route oral; conditions: in vivo, po; summary of the method: as §3
Plasmodium berghei [18] = test: Antimalarial activity as reduced parasitaemia against Plasmodium berghei NK65 infected BALB/c mice (Mus musculus) at 100 mg/kg peroral dose at 10x4hrs then 6x6hrs; type: functional, organism-based; parameters: dose 100 mg/kg
Summary of the method: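 Female BALB/c mice, 8-10 weeks old, infected ip with 2 × 10^7 infected erythrocytes 24 h before dosing; ≥0.1% parasitemia verified. Oral gavage in 0.5% CMC/0.4% Tween-80/0.5% benzyl alcohol every 4 h × 10 doses, then every 6 h × 6 doses (n = 6 per group), against vehicle controls. Parasitemia counted daily by light microscopy of Wright-Giemsa stained thin tail-blood smears.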

Sequence of Dihydroorotate dehydrogenase (quinone), mitochondrial (Q02127 whole entry): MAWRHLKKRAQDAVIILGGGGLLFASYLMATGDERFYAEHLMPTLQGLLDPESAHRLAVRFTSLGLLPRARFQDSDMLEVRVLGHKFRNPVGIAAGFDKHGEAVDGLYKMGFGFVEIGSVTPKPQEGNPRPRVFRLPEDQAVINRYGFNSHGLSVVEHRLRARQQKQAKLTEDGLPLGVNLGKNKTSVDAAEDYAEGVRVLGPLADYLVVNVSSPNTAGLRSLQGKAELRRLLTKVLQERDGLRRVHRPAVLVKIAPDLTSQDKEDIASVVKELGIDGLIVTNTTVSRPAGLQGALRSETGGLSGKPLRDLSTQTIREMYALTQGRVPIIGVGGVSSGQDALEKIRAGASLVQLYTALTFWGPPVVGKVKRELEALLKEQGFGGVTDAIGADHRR

Structure (SMILES)	IC50 [1] [µM]	EC50 (Plasmodium falciparum) [µM]	IC50 (Plasmodium berghei [2]) [µM]	also measured
Cc1cc(Nc2ccc(-c3ccccc3)cc2)n2ncnc2n1	5.3	> 50		
Cc1cc(Nc2ccccc2F)n2ncnc2n1	> 100	> 50	> 100	
Cc1cc(Nc2c(F)c(F)c(F)c(F)c2F)n2ncnc2n1	> 100	> 50	> 100	
Cc1cc(Nc2ccccc2C#N)n2ncnc2n1	> 100	25	> 100	
Cc1cc(Nc2ccc(F)cc2)n2ncnc2n1	19	50	> 100	
Cc1cc(Nc2cccc(Cl)c2)n2ncnc2n1	1.4			t1/2 (Liver microsomes [3]): 0.75 h; CL (Liver microsomes [4]): 38 µL/min/mg
Cc1cc(Nc2ccc(Cl)c(C(F)(F)F)c2)n2ncnc2n1	0.8	> 5	2.4	IC50 [5]: > 100 µM; t1/2 (Liver microsomes [3]): 2.17 h; CL (Liver microsomes [4]): 13 µL/min/mg
Cc1ccc(Nc2cc(C)nc3ncnn23)c(F)c1	27	35	> 100	
Cc1cc(Nc2cccc(C(F)(F)F)c2)n2ncnc2n1	14	19	55	t1/2 (Liver microsomes [3]): 1 h; CL (Liver microsomes [4]): 29 µL/min/mg
Cc1cc(Nc2ccc([N+](=O)[O-])cc2)n2ncnc2n1	4.3		3.7	
Cc1cc(Nc2ccc(F)c(C)c2)n2ncnc2n1	4.6	8.7	21	
Cc1cccc(Nc2cc(C)nc3ncnn23)c1	4.9	37	> 100	
Cc1cc(Nc2cccc(F)c2)n2ncnc2n1	9.2	34	> 100	t1/2 (Liver microsomes [3]): 1.62 h; CL (Liver microsomes [4]): 18 µL/min/mg
Cc1cc(Nc2ccc(Br)c(C(F)(F)F)c2)n2ncnc2n1	0.45	2.6	1.5	IC50 [5]: > 100 µM; t1/2 (Liver microsomes [3]): 2.17 h; CL (Liver microsomes [4]): 14 µL/min/mg
Cc1ccc(Nc2cc(C)nc3ncnn23)cc1	4.2	6.4	16	
Cc1cc(Nc2ccc(C(F)(F)F)cc2)n2ncnc2n1				concentration (Mus musculus [6]): 27.6 µM; Activity (Mus musculus [7]): Non-toxic; half-life [8]: 3 h; t1/2 (Liver microsomes [3]): 3.83 h; CL (Liver microsomes [4]): 7.5 µL/min/mg; Activity (Mus musculus [9]): Non-toxic; Activity (Mus musculus [10]): Non-toxic; concentration (Mus musculus [11]): 7.9 µM; Activity (Mus musculus [12]): Non-toxic; Activity (Plasmodium berghei [13]): 95%; Activity (Plasmodium berghei [14]): 71%; concentration at 16 h [15]: 1 µM
COc1ccc(Nc2cc(C)nc3ncnn23)cc1	4.6	14	> 50	
Cc1cc(Nc2ccccc2Cl)n2ncnc2n1	> 100	30	> 100	
Cc1cc(Nc2c(F)cccc2F)n2ncnc2n1	> 100	> 50	> 100	
Cc1cc(Nc2ccc(C(F)(F)F)c(F)c2)n2ncnc2n1	0.077	1.3	0.26	IC50 [5]: > 100 µM; t1/2 (Liver microsomes [3]): 6 h; CL (Liver microsomes [4]): 4.8 µL/min/mg
Cc1cc(Nc2c(F)c(F)cc(F)c2F)n2ncnc2n1	> 100	> 50	> 100	

Structure (SMILES)	IC50 [1] [µM]	EC50 (Plasmodium falciparum) [µM]	IC50 (Plasmodium berghei [2]) [µM]	also measured
Cc1cc(Nc2cc(C(F)(F)F)cc(C(F)(F)F)c2)n2ncnc2n1	> 100	> 5	> 100	
Cc1cc(Nc2ccc(Cc3ccccc3)cc2)n2ncnc2n1	2.2	5	> 100	
Cc1cc(Nc2ccccc2C)n2ncnc2n1	> 100	> 50	> 100	
Cc1cc(Nc2ccc(Br)cc2)n2ncnc2n1	0.78	4.2	1.3	IC50 [5]: > 100 µM
Cc1cc(Nc2ccc3cc4ccccc4cc3c2)n2ncnc2n1				concentration (Mus musculus [6]): 2 µM; concentration at 4 h [16]: 1 µM; Activity (Mus musculus [17]): Non-toxic; Activity (Plasmodium berghei [18]): inactive; t1/2 (Liver microsomes [3]): 0.717 h; CL (Liver microsomes [4]): 37 µL/min/mg
Cc1cc(Nc2ccc(C)c(C)c2)n2ncnc2n1	0.35		4	IC50 [5]: > 100 µM; t1/2 (Liver microsomes [3]): 0.383 h; CL (Liver microsomes [4]): 77 µL/min/mg
Cc1cc(Nc2c(F)cc(F)cc2F)n2ncnc2n1	> 100		> 100	
Cc1cc(Nc2ccc(C)c(F)c2)n2ncnc2n1	0.86	3.6	3.2	IC50 [5]: > 100 µM; t1/2 (Liver microsomes [3]): 0.6 h; CL (Liver microsomes [4]): 49 µL/min/mg
Cc1cc(Nc2cc(F)c(F)cc2F)n2ncnc2n1	17	> 50	> 100	
Cc1cc(Nc2ccc(F)c(F)c2)n2ncnc2n1	8	> 50	10	
Cc1cc(Nc2ccc(OC(F)F)cc2)n2ncnc2n1	2.8	8.2	25	
Cc1cc(Nc2ccc(OC(F)(F)F)cc2)n2ncnc2n1	1.2		4	IC50 [5]: > 100 µM
Cc1cc(Nc2cccc(F)c2F)n2ncnc2n1	39		> 100	
Cc1cc(Nc2ccc3ccccc3c2)n2ncnc2n1				concentration (Mus musculus [6]): 2 µM; Activity (Mus musculus [17]): Non-toxic; Activity (Plasmodium berghei [18]): inactive; t1/2 (Liver microsomes [3]): 0.3 h; CL (Liver microsomes [4]): 96 µL/min/mg
Cc1cc(Nc2cc(F)cc(F)c2)n2ncnc2n1	9.4		21	
Cc1cc(Nc2ccc(F)c(F)c2F)n2ncnc2n1	29	> 50	> 100	
Cc1cc(Nc2cc(F)ccc2F)n2ncnc2n1	> 50	> 50	> 100	
Cc1cc(Nc2ccc(C)c(C(F)(F)F)c2)n2ncnc2n1	1.55		7.3	IC50 [5]: > 100 µM
Cc1cc(Nc2ccccc2C(F)(F)F)n2ncnc2n1	> 100		> 100	
Cc1cc(Nc2ccc(Cl)cc2)n2ncnc2n1	1.6	12	5.7	IC50 [5]: > 100 µM
Cc1cc(Nc2ccc(C#N)c(C(F)(F)F)c2)n2ncnc2n1	4.9	8.8	11	t1/2 (Liver microsomes [3]): 4.67 h; CL (Liver microsomes [4]): 6.2 µL/min/mg
